Where two headings read alike, the source gives them in different places.
Legend:
[1] = molecular target: T1, COX-2 in 1483 HNSCC cells (Homo sapiens, UniProt P35354); assay: Inhibition of COX-2 in intact 1483 HNSCC cells; assay type: cell-based
T1 sequence (P35354 18-604): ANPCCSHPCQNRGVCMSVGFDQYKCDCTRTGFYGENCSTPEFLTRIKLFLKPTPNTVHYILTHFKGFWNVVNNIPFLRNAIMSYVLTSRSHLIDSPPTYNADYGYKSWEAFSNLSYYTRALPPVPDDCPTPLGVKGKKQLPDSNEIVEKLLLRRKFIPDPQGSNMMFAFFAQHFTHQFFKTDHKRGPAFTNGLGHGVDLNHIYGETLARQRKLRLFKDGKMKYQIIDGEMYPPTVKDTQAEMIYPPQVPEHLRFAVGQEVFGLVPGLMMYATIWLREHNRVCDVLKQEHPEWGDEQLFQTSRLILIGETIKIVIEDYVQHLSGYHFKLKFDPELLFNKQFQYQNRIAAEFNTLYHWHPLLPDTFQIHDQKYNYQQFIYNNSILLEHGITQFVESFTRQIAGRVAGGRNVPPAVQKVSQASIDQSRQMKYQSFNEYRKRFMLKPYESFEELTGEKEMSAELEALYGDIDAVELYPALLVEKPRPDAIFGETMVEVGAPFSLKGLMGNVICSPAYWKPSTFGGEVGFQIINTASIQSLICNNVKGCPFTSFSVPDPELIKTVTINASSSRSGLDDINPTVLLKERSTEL

[2] = molecular target: T2, mouse COX-2 (Mus musculus, UniProt Q05769); assay: Inhibition of purified COX-2; assay type: biochemical
T2 sequence (Q05769 18-604): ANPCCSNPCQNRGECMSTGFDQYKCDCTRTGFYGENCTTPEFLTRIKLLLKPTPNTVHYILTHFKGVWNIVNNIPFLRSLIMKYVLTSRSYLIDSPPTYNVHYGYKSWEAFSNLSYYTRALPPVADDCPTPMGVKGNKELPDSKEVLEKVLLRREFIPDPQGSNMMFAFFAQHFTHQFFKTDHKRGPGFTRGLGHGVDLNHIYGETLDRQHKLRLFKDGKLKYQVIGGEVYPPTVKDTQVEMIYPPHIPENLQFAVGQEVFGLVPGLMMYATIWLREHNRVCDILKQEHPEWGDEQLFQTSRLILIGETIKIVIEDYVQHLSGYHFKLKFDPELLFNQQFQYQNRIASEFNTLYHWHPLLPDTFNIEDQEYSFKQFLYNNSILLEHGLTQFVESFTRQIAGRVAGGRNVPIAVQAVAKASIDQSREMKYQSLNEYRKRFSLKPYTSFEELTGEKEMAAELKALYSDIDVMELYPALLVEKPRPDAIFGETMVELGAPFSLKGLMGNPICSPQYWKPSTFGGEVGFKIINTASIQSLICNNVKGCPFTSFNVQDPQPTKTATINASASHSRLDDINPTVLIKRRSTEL

[3] = molecular target: COX-1 in OVCAR3 cells (Homo sapiens, UniProt P23219); assay: Inhibition of COX-1 in intact OVCAR3 cells; assay type: cell-based
COX-1 in OVCAR3 cells, sequence (P23219 24-599): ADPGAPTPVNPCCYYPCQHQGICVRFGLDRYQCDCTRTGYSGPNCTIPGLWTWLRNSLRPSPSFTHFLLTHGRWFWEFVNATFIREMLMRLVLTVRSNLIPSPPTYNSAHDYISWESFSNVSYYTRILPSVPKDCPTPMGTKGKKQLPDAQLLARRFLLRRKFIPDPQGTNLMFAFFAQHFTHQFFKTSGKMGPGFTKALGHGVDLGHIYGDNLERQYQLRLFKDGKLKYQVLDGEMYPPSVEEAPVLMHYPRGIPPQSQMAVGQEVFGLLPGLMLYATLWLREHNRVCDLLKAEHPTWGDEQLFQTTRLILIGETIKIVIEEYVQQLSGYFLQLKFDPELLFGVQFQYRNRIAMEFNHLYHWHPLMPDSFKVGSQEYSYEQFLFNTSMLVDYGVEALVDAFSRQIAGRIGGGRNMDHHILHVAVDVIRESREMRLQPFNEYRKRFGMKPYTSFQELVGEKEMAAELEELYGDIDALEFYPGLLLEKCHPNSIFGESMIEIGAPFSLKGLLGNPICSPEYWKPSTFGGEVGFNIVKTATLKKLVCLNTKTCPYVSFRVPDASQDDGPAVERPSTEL

[4] = molecular target: T3, ovine COX-1 (Ovis aries, UniProt P05979); assay: Inhibition of purified ovine COX-1; assay type: biochemical
T3 sequence (P05979 25-600): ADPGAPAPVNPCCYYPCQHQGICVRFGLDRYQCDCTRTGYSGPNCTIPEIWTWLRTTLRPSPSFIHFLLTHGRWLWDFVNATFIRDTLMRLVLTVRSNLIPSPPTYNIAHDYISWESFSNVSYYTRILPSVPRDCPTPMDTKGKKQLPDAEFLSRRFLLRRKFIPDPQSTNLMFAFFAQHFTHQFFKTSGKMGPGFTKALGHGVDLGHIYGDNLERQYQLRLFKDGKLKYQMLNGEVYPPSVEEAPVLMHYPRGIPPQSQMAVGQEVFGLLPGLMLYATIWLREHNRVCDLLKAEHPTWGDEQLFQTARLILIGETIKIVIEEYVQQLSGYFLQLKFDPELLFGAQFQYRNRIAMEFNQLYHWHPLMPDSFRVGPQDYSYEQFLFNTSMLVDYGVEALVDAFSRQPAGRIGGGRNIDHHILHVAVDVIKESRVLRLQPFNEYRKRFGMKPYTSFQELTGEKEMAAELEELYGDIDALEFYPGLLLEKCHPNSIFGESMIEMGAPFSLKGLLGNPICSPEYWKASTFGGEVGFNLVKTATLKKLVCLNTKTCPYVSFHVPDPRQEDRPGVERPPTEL

[5] = Plasma protein binding, human plasma; assay type: in vitro ADME
Outline: (§1)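 Equilibrium dialysis in a high-throughput micro-equilibrium device, with test compound incubated in mouse, dog or human plasma at 37 °C. Samples were taken at 0 and 4.5 h and quantified by fast-gradient LC–MS/MS. Unbound fraction was calculated as buffer-side concentration divided by protein-side concentration. Recovery was the summed buffer and protein chamber concentrations relative to the 0 h concentration.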

[6] = In vivo plasma half-life of FDF in mice; conditions: male, CD-1, mouse, ip, 10 mg/kg
[7] = Plasma protein binding, free fraction across species; assay type: in vitro ADME; conditions: mouse, dog, human
Outline: as §1

[8] = Plasma protein binding, mouse plasma; assay type: in vitro ADME
Outline: as §1

[9] = In vivo biodistribution and defluorination of unlabeled FDF in C57BL/6 mice; set-up: species or system mouse; conditions: 10 mg/kg i.p., 60 min
Outline: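 Male C57BL/6 mice (30 g, three per group) received unlabeled test compound at 10 mg/kg i.p. "at 10 min intervals." At 60 min, brain, lungs, heart, kidney, liver and muscle were taken, rinsed in cold PBS and frozen at −80 °C. Tissues were homogenized in acetonitrile, extracts dried and reconstituted in methanol/water. Quantitation was by C18 LC–MS/MS, SRM m/z 279 → 236, against a 1:1 methanol/water standard curve.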

[10] = Plasma protein binding, dog plasma; assay type: in vitro ADME
Outline: as §1

Structure (SMILES)	IC50 [1]	IC50 [3]	IC50 [4]	other results
CC1(C)OC(=O)C(c2ccccc2)=C1c1ccccc1 [Compound 1, 5,5-Dimethyl-3,4-diphenylfuran-2(5H)-one]	> 5000 nM	120 nM	360 nM	Inhibition of purified COX-2 (in words) ([2]; at concentrations up to 25 μM): no inhibition
Cc1ccc(C2=C(c3ccccc3)C(=O)OC2(C)C)cc1 [Compound 2, 5,5-Dimethyl-3-phenyl-4-(p-tolyl)furan-2(5H)-one]	> 5000 nM	490 nM	50 nM	
CC1(C)OC(=O)C(c2ccc(F)cc2)=C1c1ccccc1 [Compound 3, 3-(4-Fluorophenyl)-5,5-dimethyl-4-phenylfuran-2(5H)-one]	> 5000 nM	280 nM	640 nM	
Cc1ccc(C2=C(c3ccc(F)cc3)C(=O)OC2(C)C)cc1 [Compound 4, 3-(4-Fluorophenyl)-5,5-dimethyl-4-(p-tolyl)furan-2(5H)-one]	> 5000 nM	220 nM	140 nM	fraction unbound at 4.5 h [5]: ~0.01; half-life [6]: 1.2 h; fraction unbound at 4.5 h [7]: 0.0099 to 0.025; fraction unbound at 4.5 h [8]: 0.025; Defluorinated metabolite in other organs [9]: below the quantification limit; Uptake in the kidney (average) [9]: 8.87 nmol/g tissue; Uptake in the liver (overall average) [9]: 0.61 nmol/g tissue; fraction unbound at 4.5 h [10]: ~0.01

Second part, led by results:

IC50 [1]	IC50 [3]	IC50 [4]	Structure (SMILES)	other results
> 5000 nM	130 nM	50 nM	Cc1ccc(C2=C(c3cccc(F)c3)C(=O)OC2(C)C)cc1 [Compound 5, 3-(3-Fluorophenyl)-5,5-dimethyl-4-(p-tolyl)furan-2(5H)-one]	
> 5000 nM	800 nM	40 nM	Cc1ccc(C2=C(c3ccc(I)cc3)C(=O)OC2(C)C)cc1 [Compound 6, 3-(4-Iodophenyl)-5,5-dimethyl-4-(p-tolyl)furan-2(5H)-one]	
> 5000 nM	> 5000 nM	> 25000 nM	COc1ccc([I+]c2ccc(C3=C(c4ccc(C)cc4)C(C)(C)OC3=O)cc2)cc1.Cc1ccc(S(=O)(=O)[O-])cc1 [Compound 7, (4-(5,5-Dimethyl-2-oxo-4-(p-tolyl)-2,5-dihydrofuran-3-yl)phenyl)(4-methoxyphenyl)iodonium Tosylate]	Inhibition of COX-2 in 1483 HNSCC cells (in words) [1]: inactive; Inhibition of purified COX-2 (in words) [2]: failed to inhibit; Inhibition of COX-1 in intact OVCAR3 cells (in words) [3]: inactive; Inhibition of purified COX-1 (in words) [4]: failed to inhibit

From publication PMC6545551 (ACS Omega, 2019)
